Measurements collected from several papers.
Lines come from different studies, so protocols differ.
Target: Serine/threonine-protein kinase BRSK1 (BRSK1, Homo sapiens, UniProt Q8TDC3)
Sequence (Q8TDC3 1-778, as in one of the studies): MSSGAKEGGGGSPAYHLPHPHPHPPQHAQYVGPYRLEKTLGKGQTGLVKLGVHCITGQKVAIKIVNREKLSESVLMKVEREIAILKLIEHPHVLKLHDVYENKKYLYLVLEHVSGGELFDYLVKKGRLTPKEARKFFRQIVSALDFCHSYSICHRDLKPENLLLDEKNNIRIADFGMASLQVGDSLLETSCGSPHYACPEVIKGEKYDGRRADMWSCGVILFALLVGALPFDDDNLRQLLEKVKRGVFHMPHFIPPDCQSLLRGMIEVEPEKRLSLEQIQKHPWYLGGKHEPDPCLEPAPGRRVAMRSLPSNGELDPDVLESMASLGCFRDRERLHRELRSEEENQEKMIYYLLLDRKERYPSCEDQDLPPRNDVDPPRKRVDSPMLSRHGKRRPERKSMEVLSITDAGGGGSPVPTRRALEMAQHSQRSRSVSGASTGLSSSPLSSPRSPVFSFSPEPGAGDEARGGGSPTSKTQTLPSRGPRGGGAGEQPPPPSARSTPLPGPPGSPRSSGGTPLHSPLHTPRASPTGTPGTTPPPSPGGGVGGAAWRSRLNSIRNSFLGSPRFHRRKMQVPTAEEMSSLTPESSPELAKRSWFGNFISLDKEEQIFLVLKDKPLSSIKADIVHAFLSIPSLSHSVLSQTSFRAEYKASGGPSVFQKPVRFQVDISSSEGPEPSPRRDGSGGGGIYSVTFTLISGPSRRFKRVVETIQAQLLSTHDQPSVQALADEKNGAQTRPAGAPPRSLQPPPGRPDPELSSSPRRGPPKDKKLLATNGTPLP

SMILES	test	conditions	quantity	result
COc1ncccc1-c1cnn2ccc(N3CCN(C(=O)OC(C)C)CC3)nc12	binding, competition with immobilised ligand	1 µM	remaining binding	93%
Nc1ncc(-c2nc(N3CCOCC3)nc(N3CCOCC3)n2)c(C(F)F)n1	binding, competition with immobilised ligand	10 µM	remaining binding	91%
O=c1[nH]c2ccccc2n1C1CCN(Cc2ccc(-c3[nH]c4cc5ncnc5cc4nc3-c3ccccc3)cc2)CC1	cell-free assay	0.5 µM	remaining signal	98.3%
N#CC1(c2ccccn2)CCN(Cc2cc(C(=O)O)c(=O)n3ccccc23)CC1	cell-free assay, competition with immobilised ligand	1 µM	remaining binding	100%
Cn1cc(-c2cccc(N3CCc4c(sc5c4CC(C)(C)C5)C3=O)c2CO)cc(Nc2ccncn2)c1=O	enzyme activity, inhibitor	1 µM	inhibition	3%
Cc1nn(C)cc1-c1nc2c(N3CCN(Cc4ccc(Cl)cc4)CC3)c(Cl)cnc2[nH]1	binding, competition with immobilised ligand	1 µM	remaining binding	100%
Cn1cncc1[C@@](O)(COc1ccc(C#N)cc1-c1ccc(OC(F)(F)F)cc1)c1ccc(C#N)cc1	cell-free assay, competition with immobilised ligand	1 µM	remaining binding	86%
CC(C)(C)c1cc(C=C(C#N)C#N)cc(Br)c1O	enzyme activity, inhibitor	0.5 µM	remaining activity	94%
Cn1cc(-c2cc(F)cc(N3CCn4c(cc5c4CCCC5)C3=O)c2CO)cc(Nc2ccc(N3CCN(C4COC4)CC3)cn2)c1=O	enzyme activity, inhibitor	0.1 µM	inhibition	12%
